Results as given in paper PMC10249145 (Cardiovascular & hematological agents in medicinal chemistry, 2023).
One block for each molecule: values may come before it.

Assays:
[1] = biological target: T1, human FXIIa (Homo sapiens, UniProt P00748); assay: Direct inhibition of human FXIIa, chromogenic substrate hydrolysis assay; type: biochemical
T1 sequence (P00748 20-615): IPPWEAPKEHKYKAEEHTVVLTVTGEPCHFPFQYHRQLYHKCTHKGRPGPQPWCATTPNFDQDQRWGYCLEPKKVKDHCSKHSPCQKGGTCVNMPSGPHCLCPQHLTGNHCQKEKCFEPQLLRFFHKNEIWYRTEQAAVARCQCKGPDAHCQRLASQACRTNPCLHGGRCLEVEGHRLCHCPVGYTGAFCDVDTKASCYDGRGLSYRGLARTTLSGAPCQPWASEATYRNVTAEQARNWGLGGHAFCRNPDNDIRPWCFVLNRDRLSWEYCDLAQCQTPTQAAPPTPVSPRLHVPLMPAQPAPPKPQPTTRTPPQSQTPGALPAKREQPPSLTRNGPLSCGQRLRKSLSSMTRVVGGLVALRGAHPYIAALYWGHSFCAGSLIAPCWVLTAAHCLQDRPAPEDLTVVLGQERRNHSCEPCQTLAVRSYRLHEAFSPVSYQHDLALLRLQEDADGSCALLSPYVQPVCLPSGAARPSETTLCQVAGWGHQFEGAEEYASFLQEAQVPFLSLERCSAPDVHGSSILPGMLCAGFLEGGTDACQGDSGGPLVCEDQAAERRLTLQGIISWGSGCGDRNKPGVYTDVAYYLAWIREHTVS
In short: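 Human FXIIa (stock 200 nM) was preincubated for 5 min with test compound or vehicle in Tris-HCl pH 7.4 with NaCl, 2.5 mM CaCl2, 0.1% PEG8000 and 0.02% Tween80 at 37 °C. Spectrozyme FXIIa (stock 5 mM) was then added. Twelve in-well concentrations (500–0.0025 μM) were tested. Residual activity was taken from the initial A405 rate, and a logistic fit gave IC50, efficacy and Hill slope (±1 S.E.).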

[2] = biological target: bovine α-chymotrypsin (Bos taurus, UniProt P00766, DEL14-15/DEL147-148); assay: Inhibition of chymotrypsin, chromogenic substrate hydrolysis assay; type: biochemical
In short: (§1)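 Bovine α-chymotrypsin at 500 ng/mL with N-succinyl-Ala-Ala-Pro-Phe-p-nitroanilide at 910 μM in-well (from KM), in pH 7.4 Tris-HCl with NaCl, CaCl2, PEG8000 and Tween80. Residual activity was measured over several test compound concentrations, with logistic fitting for IC50 where inhibition was concentration-dependent.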

[3] = system: bovine α-chymotrypsin; assay: as above; type: biochemical; conditions: ratio of IC50 values
In short: as §1

[4] = biological target: T2, FVIIa/tissue factor (Homo sapiens, UniProt P08709); assay: Inhibition of FVIIa/tissue factor, chromogenic substrate hydrolysis assay; type: biochemical
T2 sequence (P08709 61-466): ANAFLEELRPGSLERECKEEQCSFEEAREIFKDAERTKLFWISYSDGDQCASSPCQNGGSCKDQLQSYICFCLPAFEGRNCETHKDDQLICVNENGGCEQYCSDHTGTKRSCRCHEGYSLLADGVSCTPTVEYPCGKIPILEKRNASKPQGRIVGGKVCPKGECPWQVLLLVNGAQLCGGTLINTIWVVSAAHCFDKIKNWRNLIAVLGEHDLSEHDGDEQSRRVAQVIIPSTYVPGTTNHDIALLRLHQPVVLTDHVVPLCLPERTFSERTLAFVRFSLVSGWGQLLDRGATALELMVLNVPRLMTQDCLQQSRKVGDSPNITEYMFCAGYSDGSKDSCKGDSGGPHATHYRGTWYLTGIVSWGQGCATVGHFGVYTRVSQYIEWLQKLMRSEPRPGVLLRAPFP
In short: (§2)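 FVIIa/tissue factor: enzyme about 8 nM with Spectrozyme VIIa at 1000 μM in-well, chosen from KM. Buffer was pH 7.4 Tris-HCl with NaCl, 2.5 mM CaCl2, 0.1% PEG8000 and 0.02% Tween80. Residual chromogenic activity was measured at several test compound concentrations, and a logistic fit gave IC50 where inhibition was concentration-dependent.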

[5] = system: FVIIa/tissue factor; assay: as above; type: biochemical, human; conditions: ratio of IC50 values
In short: as §2

[6] = system: human plasma; assay: Prothrombin time; type: biochemical; conditions: normal human plasma; highest concentration tested about 980 μM
In short: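 Thromboplastin-D was reconstituted in distilled water and warmed to 37 °C. Citrated pooled normal human plasma was incubated with test compound (solutions of 0–983 μM as added) for 30 s at 37 °C. Clotting was started by adding the prewarmed thromboplastin-D and the clotting time was read on a fibrometer. The concentration giving a 1.5-fold increase in PT was derived. Values are means of three experiments.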

[7] = biological target: T1, human FXIIa; assay: Inhibition of FXIIa-mediated activation of FXI to FXIa; type: biochemical
In short: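 Zymogen FXI (4 μM as added), human FXIIa (200 nM as added) and test compound (1000–0.32 μM as added) were combined in Tris-HCl pH 7.4 at 37 °C. After 5 min, S-2366 (stock 6.9 mM) was added. The FXIa generated was measured as the initial A405 rate. A logistic fit of relative residual activity gave IC50 and efficacy.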

[8] = biological target: human plasma kallikrein (Homo sapiens, UniProt P03952); assay: Inhibition of plasma kallikrein, chromogenic substrate hydrolysis assay; type: biochemical
Chain of human plasma kallikrein (Homo sapiens, UniProt P03952) (P03952 20-638): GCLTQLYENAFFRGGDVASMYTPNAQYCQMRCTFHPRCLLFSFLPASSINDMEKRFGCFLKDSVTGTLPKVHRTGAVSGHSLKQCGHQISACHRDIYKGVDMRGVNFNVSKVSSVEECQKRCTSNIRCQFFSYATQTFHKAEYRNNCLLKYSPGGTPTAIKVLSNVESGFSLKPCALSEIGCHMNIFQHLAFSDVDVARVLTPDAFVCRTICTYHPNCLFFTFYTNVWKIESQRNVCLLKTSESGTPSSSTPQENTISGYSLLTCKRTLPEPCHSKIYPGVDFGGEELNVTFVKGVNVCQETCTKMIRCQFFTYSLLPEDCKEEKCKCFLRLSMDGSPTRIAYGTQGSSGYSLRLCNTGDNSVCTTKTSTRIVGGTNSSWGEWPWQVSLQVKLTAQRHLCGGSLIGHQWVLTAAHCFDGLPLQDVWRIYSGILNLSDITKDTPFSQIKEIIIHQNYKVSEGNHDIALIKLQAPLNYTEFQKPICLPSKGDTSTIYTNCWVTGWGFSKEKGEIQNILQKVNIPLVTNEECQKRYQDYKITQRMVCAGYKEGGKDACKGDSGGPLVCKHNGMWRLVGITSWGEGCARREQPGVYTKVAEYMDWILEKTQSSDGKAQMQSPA
In short: (§3)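 Human plasma kallikrein was used at about 3 nM with Spectrozyme PK at 100 μM (in-well, set from KM), in pH 7.4 Tris-HCl with NaCl, CaCl2, PEG8000 and Tween80. Residual activity was measured at several test compound concentrations; IC50 was fitted by logistic equation where inhibition was concentration-dependent.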

[9] = system: human plasma kallikrein; assay: as above; type: biochemical; conditions: ratio of IC50 values
In short: as §3

[10] = system: human plasma; assay: Activated partial thromboplastin time; type: biochemical; conditions: normal human plasma, ellagic acid APTT reagent
In short: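 Citrated pooled normal human plasma was mixed with test compound (solutions of 0–983 μM as added) and prewarmed ellagic acid APTT reagent (0.2%). After 4 min at 37 °C, clotting was started with prewarmed 25 mM CaCl2 and the clotting time was read on a fibrometer. The concentration giving a 1.5-fold increase in APTT was derived. Values are means of three experiments.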

[11] = biological target: FXa (Homo sapiens, UniProt P00742, DEL180-234); assay: Inhibition of FXa, chromogenic substrate hydrolysis assay; type: biochemical
In short: (§4)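 In-well FXa was about 1.09 nM with Spectrozyme FXa at 125 μM (from KM), in pH 7.4 Tris-HCl containing NaCl, 2.5 mM CaCl2, 0.1% PEG8000 and 0.02% Tween80. Several test compound concentrations were used; residual activity was fitted with a logistic equation for IC50 where inhibition was concentration-dependent.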

[12] = system: FXa; assay: as above; type: biochemical, human; conditions: ratio of IC50 values
In short: as §4

[13] = system: FIXa; assay: Inhibition of FIXa, chromogenic substrate hydrolysis assay; type: biochemical, human; conditions: ratio of IC50 values
In short: (§5)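 FIXa assay: about 89 nM enzyme and 850 μM Spectrozyme FIXa (in-well, level set from KM), in pH 7.4 Tris-HCl with NaCl, CaCl2, PEG8000 and Tween80. Residual activity was measured at several test compound concentrations and fitted with a logistic equation for IC50 where inhibition was concentration-dependent.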

[14] = biological target: FIXa (Homo sapiens, UniProt P00740, DEL192-226); assay: as above; type: biochemical
In short: as §5

[15] = biological target: T3, bovine trypsin (Bos taurus, UniProt P00760); assay: Inhibition of trypsin, chromogenic substrate hydrolysis assay; type: biochemical
T3 sequence (P00760 24-246): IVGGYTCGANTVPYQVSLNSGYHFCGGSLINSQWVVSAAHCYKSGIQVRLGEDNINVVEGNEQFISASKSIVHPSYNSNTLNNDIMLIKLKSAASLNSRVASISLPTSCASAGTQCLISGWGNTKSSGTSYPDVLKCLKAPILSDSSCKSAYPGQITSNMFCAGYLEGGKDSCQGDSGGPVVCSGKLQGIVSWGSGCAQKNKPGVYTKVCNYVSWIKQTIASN
In short: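 Bovine trypsin at 500 ng/mL with S-2222 at 650 μM in-well (substrate level from KM), in pH 7.4 Tris-HCl containing NaCl, CaCl2, PEG8000 and Tween80. Residual activity was measured at several test compound concentrations, with logistic fitting for IC50 where inhibition was concentration-dependent.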

[16] = biological target: T1, human FXIIa; assay: Affinity to human FXIIa by intrinsic tryptophan fluorescence spectroscopy; type: binding
In short: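 Test compound (100 μM) was titrated into human FXIIa (350 nM) in 50 mM Tris-HCl pH 7.4 with 150 mM NaCl and 0.1% PEG8000 at 37 °C. Intrinsic tryptophan fluorescence was read at λem 348 nm (λex 280 nm). The fluorescence change was fitted to a quadratic equilibrium binding equation to give Kd.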

[17] = biological target: FXIa (Homo sapiens, UniProt P03951); assay: Inhibition of FXIa, chromogenic substrate hydrolysis assay; type: biochemical
Chain of FXIa (Homo sapiens, UniProt P03951) (P03951 19-625): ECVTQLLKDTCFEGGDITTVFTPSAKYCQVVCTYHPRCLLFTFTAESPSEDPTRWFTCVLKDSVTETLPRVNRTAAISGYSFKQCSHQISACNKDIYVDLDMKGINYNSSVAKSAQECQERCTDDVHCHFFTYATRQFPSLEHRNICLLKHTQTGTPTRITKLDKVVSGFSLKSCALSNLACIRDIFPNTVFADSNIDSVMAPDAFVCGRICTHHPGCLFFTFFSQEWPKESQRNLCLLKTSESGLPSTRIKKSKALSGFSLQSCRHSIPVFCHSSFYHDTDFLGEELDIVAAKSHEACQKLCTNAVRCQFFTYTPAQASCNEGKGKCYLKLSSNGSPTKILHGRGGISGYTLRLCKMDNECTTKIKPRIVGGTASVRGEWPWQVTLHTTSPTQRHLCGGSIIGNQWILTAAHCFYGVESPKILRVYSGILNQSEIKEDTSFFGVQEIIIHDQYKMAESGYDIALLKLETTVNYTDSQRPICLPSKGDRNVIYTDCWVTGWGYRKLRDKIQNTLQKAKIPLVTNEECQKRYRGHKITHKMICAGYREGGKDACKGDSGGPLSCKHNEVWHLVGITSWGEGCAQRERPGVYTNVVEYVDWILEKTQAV
In short: (§6)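 Human FXIa activity was measured with chromogenic substrate S-2366 in pH 7.4 Tris-HCl with NaCl, 2.5 mM CaCl2, 0.1% PEG8000 and 0.02% Tween80. Residual activity was measured at several test compound concentrations, and a logistic fit gave IC50, efficacy and Hill slope.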

[18] = system: FXIa; assay: as above; type: biochemical, human; conditions: ratio of IC50 values
In short: as §6

[19] = system: thrombin; assay: Inhibition of thrombin, chromogenic substrate hydrolysis assay; type: biochemical, human; conditions: ratio of IC50 values
In short: (§7)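 Thrombin at about 6 nM with Spectrozyme TH at 50 μM (in-well), in pH 7.4 Tris-HCl buffer with NaCl, CaCl2, PEG8000 and Tween80. Substrate level was set from its KM. Residual activity was measured across several test compound concentrations, and a logistic fit of concentration-dependent inhibition gave IC50, efficacy and Hill slope.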

[20] = biological target: thrombin (Homo sapiens, UniProt P00734); assay: as above; type: biochemical
In short: as §7

[21] = system: human plasmin; assay: Inhibition of plasmin, chromogenic substrate hydrolysis assay; type: biochemical; conditions: ratio of IC50 values
In short: (§8)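 Human plasmin at about 20 nM with Spectrozyme PL at 50 μM in-well (set from KM), in pH 7.4 Tris-HCl with NaCl, 2.5 mM CaCl2, 0.1% PEG8000 and 0.02% Tween80. Residual activity was measured at several test compound concentrations, and a logistic fit gave IC50, efficacy and Hill slope.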

[22] = biological target: human plasmin (Homo sapiens, UniProt P00747); assay: as above; type: biochemical
Chain of human plasmin (Homo sapiens, UniProt P00747) (P00747 97-810): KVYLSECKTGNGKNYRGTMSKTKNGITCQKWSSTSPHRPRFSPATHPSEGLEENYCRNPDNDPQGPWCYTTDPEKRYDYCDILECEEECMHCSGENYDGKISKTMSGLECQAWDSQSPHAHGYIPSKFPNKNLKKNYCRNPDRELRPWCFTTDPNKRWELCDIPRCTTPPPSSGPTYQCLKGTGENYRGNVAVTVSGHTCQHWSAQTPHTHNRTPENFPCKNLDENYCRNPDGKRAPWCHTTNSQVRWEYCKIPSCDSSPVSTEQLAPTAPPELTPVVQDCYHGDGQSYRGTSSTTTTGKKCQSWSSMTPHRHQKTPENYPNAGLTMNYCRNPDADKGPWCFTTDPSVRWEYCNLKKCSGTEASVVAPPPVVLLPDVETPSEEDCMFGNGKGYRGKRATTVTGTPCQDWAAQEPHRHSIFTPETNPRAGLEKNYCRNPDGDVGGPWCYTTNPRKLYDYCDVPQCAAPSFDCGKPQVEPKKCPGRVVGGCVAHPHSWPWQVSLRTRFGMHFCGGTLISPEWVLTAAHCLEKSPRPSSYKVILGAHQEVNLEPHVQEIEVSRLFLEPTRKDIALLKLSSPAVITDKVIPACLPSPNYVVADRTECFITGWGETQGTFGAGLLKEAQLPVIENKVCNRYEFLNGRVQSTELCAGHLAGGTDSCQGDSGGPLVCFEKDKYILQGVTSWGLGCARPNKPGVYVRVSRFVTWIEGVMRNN
In short: as §8

[23] = human FXIIa, pH 7.4, 37 °C, ± 1 S.E.

decrease in the inhibition potency ([1]; FXIIa IC50 relative to inhibitor 1): ~ 2.2 fold | DeltaY (efficacy of inhibition) [1, 23]: 92.2 ± 3.1% | HS (Hill slope) [1, 23]: 1.09 ± 0.14
Structure (SMILES): COC(=O)c1nc(N)n(C(=O)c2ccccc2)n1 [Inhibitor 2, Methyl 5-amino-1-benzoyl-1H-1,2,4-triazole-3-carboxylate]

IC50 [2]: > 1000 µM | IC50 [4]: > 1000 µM | IC50 [7]: ~2 µM | efficacy of FXIIa inhibition using the macromolecule substrate FXI ([7]; residual FXIa activity by S-2366, pH 7.4, 37 °C): ~ 41% | IC50 [8]: > 500 µM | HS (Hill slope) [1, 23]: 1.7 ± 0.4 | IC50 [11]: > 577 µM | IC50 [14]: > 1000 µM | IC50 [15]: > 1000 µM | selectivity to FXIIa over trypsin ([15]; ratio of IC50 values): at least 4545 fold | Kd [16]: 0.98 ± 0.13 µM | IC50 [17]: 16.8 ± 6.7 µM | DeltaY (efficacy of inhibition) ([17]; FXIa): 32 ± 11% | HS (Hill slope) ([17]; FXIa): 1.9 ± 2.8 | IC50 [20]: 235 ± 52.5 µM | DeltaY (efficacy of inhibition) ([20]; Thrombin): 106 ± 7% | HS (Hill slope) ([20]; Thrombin): 0.4 ± 0.1 | IC50 [22]: 83.2 ± 37 µM | DeltaY (efficacy of inhibition) ([22]; Plasmin): 25 ± 12% | HS (Hill slope) ([22]; Plasmin): 1.4 ± 1.6
Structure (SMILES): COC(=O)c1nc(N)n(C(=O)c2ccc(C(C)(C)C)cc2)n1 [Inhibitor 1, Methyl 5-amino-1-(4-(tert-butyl)benzoyl)-1H-1,2,4-triazole-3-carboxylate]
selectivity to FXIIa over α-chymotrypsin [3]: at least 4545 fold | selectivity to FXIIa over FVIIa/TF [5]: at least 4545 fold | PT (EC×1.5), concentration required to increase PT by 1.5-fold [6]: not significantly affected | selectivity to FXIIa over plasma kallikrein [9]: at least 4545 fold | APTT (EC×1.5), concentration required to increase APTT by 1.5-fold [10]: ~340 µM | APTT (EC×1.5), concentration required to increase APTT by 1.5-fold ([10]; listed as 1): ~ 340 μM | selectivity to FXIIa over FXa [12]: at least 4545 fold | selectivity to FXIIa over FIXa [13]: at least 4545 fold | selectivity index to human FXIIa over FXIa [18]: 153 fold | selectivity index to human FXIIa over thrombin [19]: 2137 fold | selectivity index to human FXIIa over plasmin [21]: 756 fold
